Measured values from ChEMBL document CHEMBL2390926, “Identification of novel FLT3 kinase inhibitors” (Eur J Med Chem, 2013).
Active and inactive are the calls of the source. No cut-off for these calls is given here.

Tests used:
BaF3 [1] = experiment: Cytotoxicity against mouse BA/F3 cells transfected with FLT3-ITD-G697R at 1 uM after 24 hrs by plate reader analysis; type: functional, cell-based
BaF3 [2] = experiment: Cytotoxicity against mouse BA/F3 cells transfected with FLT3-ITD-F691l at 1 uM after 24 hrs by plate reader analysis; type: functional, cell-based
[3] = molecular target: Tyrosine-protein kinase Yes (Homo sapiens) (UniProt P07947); experiment: Inhibition of YES (unknown origin) transfected in mouse Ba/F3 cells at 5 uM after 24 hrs; type: cell-based; conditions: BaF3
[4] = molecular target: T1, Tyrosine-protein kinase receptor TYRO3 (Homo sapiens) (UniProt Q06418); experiment: Inhibition of TYRO3 (unknown origin) transfected in mouse Ba/F3 cells at 5 uM after 24 hrs; type: cell-based; conditions: BaF3
T1 sequence (whole entry): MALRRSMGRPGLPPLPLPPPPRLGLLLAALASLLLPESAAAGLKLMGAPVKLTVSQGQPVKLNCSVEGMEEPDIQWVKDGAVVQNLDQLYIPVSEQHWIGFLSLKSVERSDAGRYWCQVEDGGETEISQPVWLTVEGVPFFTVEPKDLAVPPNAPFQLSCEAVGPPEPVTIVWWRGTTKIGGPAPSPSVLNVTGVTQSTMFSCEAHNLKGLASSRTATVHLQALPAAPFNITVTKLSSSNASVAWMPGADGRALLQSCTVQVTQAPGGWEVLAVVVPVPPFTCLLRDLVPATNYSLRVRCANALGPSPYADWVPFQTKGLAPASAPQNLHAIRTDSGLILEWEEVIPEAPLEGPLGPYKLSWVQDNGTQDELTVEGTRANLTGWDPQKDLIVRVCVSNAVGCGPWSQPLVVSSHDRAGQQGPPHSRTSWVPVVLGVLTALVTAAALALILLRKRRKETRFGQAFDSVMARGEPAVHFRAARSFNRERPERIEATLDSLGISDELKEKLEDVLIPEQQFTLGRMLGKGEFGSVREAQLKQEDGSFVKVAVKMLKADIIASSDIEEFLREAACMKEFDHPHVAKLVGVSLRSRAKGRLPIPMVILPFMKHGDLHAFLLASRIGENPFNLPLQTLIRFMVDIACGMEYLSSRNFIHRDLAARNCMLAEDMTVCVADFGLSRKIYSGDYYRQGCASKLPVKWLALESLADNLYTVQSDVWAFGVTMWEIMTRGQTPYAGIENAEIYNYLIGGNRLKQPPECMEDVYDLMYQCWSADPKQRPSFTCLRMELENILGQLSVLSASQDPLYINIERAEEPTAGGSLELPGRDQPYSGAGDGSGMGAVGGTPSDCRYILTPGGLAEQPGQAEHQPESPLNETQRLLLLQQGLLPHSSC

[5] = molecular target: T2, Non-receptor tyrosine-protein kinase TNK1 (Homo sapiens) (UniProt Q13470); experiment: Inhibition of TNK1 (unknown origin) transfected in mouse Ba/F3 cells at 5 uM after 24 hrs; type: cell-based; conditions: BaF3
T2 sequence (whole entry): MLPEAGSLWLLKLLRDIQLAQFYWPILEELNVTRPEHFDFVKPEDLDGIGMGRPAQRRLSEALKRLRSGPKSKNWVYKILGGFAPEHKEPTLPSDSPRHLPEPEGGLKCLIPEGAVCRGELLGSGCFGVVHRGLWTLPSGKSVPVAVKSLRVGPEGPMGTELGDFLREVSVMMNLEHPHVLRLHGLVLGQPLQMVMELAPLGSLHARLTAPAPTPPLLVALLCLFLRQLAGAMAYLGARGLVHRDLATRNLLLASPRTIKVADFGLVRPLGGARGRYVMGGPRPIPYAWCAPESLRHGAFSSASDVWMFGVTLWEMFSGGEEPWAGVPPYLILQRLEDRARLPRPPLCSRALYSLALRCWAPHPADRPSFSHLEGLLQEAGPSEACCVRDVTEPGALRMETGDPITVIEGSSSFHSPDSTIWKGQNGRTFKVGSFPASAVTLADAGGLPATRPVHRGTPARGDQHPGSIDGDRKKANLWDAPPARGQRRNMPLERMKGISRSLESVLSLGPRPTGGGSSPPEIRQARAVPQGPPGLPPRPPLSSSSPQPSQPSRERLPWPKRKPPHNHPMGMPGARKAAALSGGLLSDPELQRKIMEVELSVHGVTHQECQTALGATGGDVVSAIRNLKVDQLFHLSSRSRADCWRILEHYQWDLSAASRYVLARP

[6] = molecular target: Tyrosine-protein kinase HCK (Homo sapiens) (UniProt P08631); experiment: Inhibition of HCK (unknown origin) transfected in mouse Ba/F3 cells at 5 uM after 24 hrs; type: cell-based; conditions: BaF3
Procedure, shortened: (§1)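 Kinase specificity panel: each Ba/F3 line transformed with one of 24 tyrosine kinases depends on that kinase to grow. Cells were given compound at 1 or 5 µM for 24 h, with DMSO as comparator. Percentage growth was read by ATP-lite luminescence and reported as mean ± SEM.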

[7] = molecular target: Fibroblast growth factor receptor 3 (Homo sapiens) (UniProt P22607); experiment: Inhibition of FGFR3 (unknown origin) transfected in mouse Ba/F3 cells at 5 uM after 24 hrs; type: cell-based; conditions: BaF3; procedure, shortened: as §1
[8] = molecular target: Receptor tyrosine-protein kinase erbB-2 (Homo sapiens) (UniProt P04626); experiment: Inhibition of ERBB2 (unknown origin) transfected in mouse Ba/F3 cells at 5 uM after 24 hrs; type: cell-based; conditions: BaF3; procedure, shortened: as §1
[9] = molecular target: Epidermal growth factor receptor (Homo sapiens) (UniProt P00533); experiment: Inhibition of EGFR (unknown origin) transfected in mouse Ba/F3 cells at 5 uM after 24 hrs; type: cell-based; conditions: BaF3; procedure, shortened: as §1
Sequence of Epidermal growth factor receptor (Homo sapiens) (P00533 whole entry): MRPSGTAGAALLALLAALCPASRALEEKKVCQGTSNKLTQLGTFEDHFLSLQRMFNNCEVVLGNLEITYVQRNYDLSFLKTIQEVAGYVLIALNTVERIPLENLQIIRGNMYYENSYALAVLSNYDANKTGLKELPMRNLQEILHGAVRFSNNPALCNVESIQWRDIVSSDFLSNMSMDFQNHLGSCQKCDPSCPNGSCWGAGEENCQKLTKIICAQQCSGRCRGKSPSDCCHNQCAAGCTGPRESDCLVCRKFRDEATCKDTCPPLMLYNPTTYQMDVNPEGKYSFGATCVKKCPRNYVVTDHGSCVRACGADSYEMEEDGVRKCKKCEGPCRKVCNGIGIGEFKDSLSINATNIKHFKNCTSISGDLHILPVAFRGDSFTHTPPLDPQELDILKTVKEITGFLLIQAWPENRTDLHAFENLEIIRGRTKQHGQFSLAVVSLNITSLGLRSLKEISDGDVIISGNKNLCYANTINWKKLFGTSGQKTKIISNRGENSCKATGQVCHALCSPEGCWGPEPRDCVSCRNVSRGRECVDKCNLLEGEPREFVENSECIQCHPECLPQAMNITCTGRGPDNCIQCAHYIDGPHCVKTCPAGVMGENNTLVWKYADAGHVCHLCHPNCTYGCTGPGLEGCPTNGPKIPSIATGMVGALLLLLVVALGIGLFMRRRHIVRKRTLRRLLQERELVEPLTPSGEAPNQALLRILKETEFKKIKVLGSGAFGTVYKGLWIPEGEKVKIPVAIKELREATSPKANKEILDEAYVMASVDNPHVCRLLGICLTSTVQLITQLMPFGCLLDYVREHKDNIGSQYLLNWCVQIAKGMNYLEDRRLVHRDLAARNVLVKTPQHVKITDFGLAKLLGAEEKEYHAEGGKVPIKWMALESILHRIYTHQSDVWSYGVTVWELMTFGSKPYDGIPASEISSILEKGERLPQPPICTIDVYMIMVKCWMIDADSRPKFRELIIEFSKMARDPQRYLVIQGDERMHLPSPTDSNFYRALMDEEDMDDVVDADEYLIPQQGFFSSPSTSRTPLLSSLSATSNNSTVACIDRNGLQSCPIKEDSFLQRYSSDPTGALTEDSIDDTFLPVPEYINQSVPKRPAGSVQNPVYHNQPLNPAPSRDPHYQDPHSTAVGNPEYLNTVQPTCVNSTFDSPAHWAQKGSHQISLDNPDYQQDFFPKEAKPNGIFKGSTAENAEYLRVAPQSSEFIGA

Sequence of Tyrosine-protein kinase Yes (Homo sapiens) (P07947 2-543 limits assumed): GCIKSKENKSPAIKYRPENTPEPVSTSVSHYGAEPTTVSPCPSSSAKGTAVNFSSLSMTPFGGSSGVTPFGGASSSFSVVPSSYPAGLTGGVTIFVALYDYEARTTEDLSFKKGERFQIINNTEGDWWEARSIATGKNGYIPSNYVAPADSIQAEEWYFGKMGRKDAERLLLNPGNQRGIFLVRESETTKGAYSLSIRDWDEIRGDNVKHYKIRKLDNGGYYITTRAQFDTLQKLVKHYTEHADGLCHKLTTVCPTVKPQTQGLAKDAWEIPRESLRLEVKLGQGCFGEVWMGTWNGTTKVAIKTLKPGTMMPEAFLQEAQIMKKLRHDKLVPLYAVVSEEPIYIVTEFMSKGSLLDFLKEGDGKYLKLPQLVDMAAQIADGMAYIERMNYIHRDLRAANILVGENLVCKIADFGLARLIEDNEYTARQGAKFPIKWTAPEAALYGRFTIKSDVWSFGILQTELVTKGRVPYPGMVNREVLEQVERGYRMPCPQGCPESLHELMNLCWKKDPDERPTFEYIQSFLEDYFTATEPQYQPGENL
Sequence of Tyrosine-protein kinase HCK (Homo sapiens) (P08631 2-526 limits assumed): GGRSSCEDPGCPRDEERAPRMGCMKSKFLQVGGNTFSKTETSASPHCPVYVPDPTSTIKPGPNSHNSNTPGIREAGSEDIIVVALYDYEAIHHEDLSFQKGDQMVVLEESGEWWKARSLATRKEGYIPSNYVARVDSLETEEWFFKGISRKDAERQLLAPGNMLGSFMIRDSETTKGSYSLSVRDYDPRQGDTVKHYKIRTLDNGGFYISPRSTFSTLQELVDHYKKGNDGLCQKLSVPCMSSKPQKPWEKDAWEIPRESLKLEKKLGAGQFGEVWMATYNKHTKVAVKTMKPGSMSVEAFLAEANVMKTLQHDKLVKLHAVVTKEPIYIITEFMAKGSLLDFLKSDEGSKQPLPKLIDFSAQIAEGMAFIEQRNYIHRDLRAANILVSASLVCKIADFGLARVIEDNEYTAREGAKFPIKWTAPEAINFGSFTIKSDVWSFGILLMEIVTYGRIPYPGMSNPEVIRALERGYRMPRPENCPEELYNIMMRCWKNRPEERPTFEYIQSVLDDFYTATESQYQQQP
Sequence of Fibroblast growth factor receptor 3 (Homo sapiens) (P22607 23-806 limits assumed): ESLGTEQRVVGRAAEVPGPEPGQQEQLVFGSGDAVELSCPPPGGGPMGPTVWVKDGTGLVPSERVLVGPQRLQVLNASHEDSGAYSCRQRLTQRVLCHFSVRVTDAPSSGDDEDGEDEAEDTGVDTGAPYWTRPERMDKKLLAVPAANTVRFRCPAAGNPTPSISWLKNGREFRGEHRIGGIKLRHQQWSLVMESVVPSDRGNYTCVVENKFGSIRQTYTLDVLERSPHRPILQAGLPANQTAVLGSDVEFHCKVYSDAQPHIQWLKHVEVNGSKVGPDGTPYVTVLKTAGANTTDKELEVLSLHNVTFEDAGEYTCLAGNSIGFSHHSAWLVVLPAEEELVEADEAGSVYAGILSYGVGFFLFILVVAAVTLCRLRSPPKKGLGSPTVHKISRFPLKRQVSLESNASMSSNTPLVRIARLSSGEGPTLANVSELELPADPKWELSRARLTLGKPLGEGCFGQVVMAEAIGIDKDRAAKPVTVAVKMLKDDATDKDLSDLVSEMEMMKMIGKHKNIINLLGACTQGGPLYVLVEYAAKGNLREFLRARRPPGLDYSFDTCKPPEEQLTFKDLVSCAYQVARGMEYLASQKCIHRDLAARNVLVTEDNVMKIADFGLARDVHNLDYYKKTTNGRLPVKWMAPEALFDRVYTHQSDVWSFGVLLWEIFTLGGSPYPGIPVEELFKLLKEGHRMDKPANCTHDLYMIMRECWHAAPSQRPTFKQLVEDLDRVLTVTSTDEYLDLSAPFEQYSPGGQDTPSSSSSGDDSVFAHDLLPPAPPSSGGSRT
Sequence of Receptor tyrosine-protein kinase erbB-2 (Homo sapiens) (P04626 whole entry): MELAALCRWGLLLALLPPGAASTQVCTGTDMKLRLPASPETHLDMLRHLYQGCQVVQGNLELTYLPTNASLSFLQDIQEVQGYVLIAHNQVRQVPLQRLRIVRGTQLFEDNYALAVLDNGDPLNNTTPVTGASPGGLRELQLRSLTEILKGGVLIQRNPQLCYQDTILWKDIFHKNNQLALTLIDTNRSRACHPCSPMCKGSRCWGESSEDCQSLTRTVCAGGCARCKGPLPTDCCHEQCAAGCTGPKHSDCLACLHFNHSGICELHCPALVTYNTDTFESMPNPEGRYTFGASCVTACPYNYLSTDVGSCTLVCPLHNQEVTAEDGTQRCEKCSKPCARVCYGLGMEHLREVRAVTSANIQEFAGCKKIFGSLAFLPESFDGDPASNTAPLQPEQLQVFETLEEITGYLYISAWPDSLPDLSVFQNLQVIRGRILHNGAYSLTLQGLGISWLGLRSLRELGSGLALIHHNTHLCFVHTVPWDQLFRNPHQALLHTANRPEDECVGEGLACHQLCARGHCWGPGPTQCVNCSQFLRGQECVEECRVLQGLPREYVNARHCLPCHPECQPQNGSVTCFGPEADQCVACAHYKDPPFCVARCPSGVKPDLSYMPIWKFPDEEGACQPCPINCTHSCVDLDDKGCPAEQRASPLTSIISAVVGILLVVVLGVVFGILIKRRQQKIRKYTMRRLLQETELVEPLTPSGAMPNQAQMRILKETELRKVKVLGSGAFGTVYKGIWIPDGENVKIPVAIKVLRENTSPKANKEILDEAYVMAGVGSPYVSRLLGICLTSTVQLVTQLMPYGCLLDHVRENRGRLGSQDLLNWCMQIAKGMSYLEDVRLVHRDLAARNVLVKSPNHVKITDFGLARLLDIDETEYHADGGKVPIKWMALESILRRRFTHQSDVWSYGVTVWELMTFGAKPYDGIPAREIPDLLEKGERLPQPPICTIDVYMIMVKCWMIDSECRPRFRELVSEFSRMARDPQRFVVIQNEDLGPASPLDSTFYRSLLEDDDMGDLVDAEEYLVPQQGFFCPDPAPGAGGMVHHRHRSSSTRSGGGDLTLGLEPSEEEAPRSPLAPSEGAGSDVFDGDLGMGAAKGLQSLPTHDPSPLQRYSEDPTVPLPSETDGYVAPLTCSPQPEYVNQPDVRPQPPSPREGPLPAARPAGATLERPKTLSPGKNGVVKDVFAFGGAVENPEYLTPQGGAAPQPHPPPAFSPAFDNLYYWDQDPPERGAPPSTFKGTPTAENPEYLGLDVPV

## COc1ccc(C(=O)Nc2cc(-c3ccccc3)[nH]n2)cc1
BaF3 [1]
  Activity: Active
BaF3 [2]
  Activity: Active

## Fc1ccc(-c2n[nH]cc2-c2ccncc2)cc1Cl
[3]
  inhibition: inactive
[4]
  inhibition: inactive
[5]
  inhibition: inactive
[6]
  inhibition: inactive
[7]
  inhibition: inactive
[8]
  inhibition: inactive
[9]
  inhibition: inactive

## Cc1ccc(-n2cnc3cc(Nc4nnc(C)c5ccccc45)ccc32)cc1
[3]
  inhibition: inactive
[4]
  inhibition: inactive
[5]
  inhibition: inactive
[6]
  inhibition: inactive
[7]
  inhibition: inactive
[8]
  inhibition: inactive
[9]
  inhibition: inactive
BaF3 [1]
  Activity: Active
BaF3 [2]
  Activity: Active
